# Source: PubChem BioAssay
# Sampled rows, rich in hits. Any-hit rate of the full collection: about 1.5%.
# CHRM4 agonist = CHRM4 agonism in calcium assay; P08173; CHO-K1 hM4/Gqi5, Fluo-8 calcium fluorescence; vehicle 0%, full acetylcholine response 100%; activation, % at 3 µM; hit rate 0.14% among 360,000; AID 624127;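 active = activation above the run mean over all test wells plus 3 SD, cut at about 32% in these data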;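 note: peak over basal fluorescence ratio per well then scaled between controls; 0% = DMSO wells and 100% = acetylcholine at EC100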
# V1aR counter = V1a receptor agonism, counter-screen for OXTR agonists; P37288; activation, % at 3 µM; AID 2797; CHO-V1R cells, Fluo-8 calcium fluorescence, agonist mode; 0% DMSO, 100% 3 nM vasopressin; hit rate 0.25% among 320,000;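 active = activation above the mean activation of all tested compounds plus 3 SD, per screening run, cut at about 20% in these data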;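 note: signal is peak over basal fluorescence ratio across a 100 second FLIPR read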
# Target sequence (P37288 whole entry, looked up): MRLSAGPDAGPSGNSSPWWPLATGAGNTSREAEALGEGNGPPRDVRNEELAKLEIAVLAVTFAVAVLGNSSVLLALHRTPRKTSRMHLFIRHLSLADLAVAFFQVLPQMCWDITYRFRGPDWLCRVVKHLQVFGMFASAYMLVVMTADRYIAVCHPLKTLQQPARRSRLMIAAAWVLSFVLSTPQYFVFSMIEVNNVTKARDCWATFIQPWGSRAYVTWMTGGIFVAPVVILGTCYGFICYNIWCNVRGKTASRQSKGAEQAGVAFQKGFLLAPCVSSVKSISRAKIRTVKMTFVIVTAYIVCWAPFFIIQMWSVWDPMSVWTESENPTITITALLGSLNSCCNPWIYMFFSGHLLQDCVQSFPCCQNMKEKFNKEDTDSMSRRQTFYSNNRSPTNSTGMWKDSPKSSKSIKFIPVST
# OXTR potentiator = potentiators of human oxytocin receptor; CHO-OTR cells, Fluo-8 calcium fluorescence, potentiator mode; 0% = oxytocin EC15, 100% = EC100; AID 2445; activation, % at 3 µM; hit rate 0.061% among 320,000;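 active = activation above that plate's cutoff, the mean activation of tested compounds plus 3 SD, cut at about 6.6% in these data, passing the limit was not always enough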;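 note: 100% uses oxytocin at 75 nM as the full agonist control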
#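 System: human OTR in CHO cells; Also added: sub-maximal oxytocin, roughly EC15; Timing: compound 6 min at room temperature before oxytocin, 100 s read; Technique: Fluo-8 intracellular calcium fluorescence, ex 470-495, em 515-575 nm; Controls: oxytocin EC15 low and EC100 high; Replication: singlicate.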
# M4 antag = CHRM4 antagonism in calcium assay | CHO-hM4 cells, ACh EC80, Fluo-8 calcium fluorescence | hit rate 0.73% among 360,000 | P08173 | inhibition, % at 3 µM;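 active = inhibition above its plate's cutoff, the mean inhibition of sample wells plus 3 SD, cut at about 27% in these data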;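 note: 0% = acetylcholine EC80 with DMSO and 100% = DMSO without agonist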
# OXTR ag = human OXTR agonism. CHO-OTR cells, Fluo-8 calcium fluorescence; normalized: DMSO 0%, oxytocin 100%. hit rate 0.32% among 320,000. P30559. activation, % at 3 µM;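 active = activation above the mean of all tested compounds plus 3 SD, cutoff set per screening run, cut at about 20% in these data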;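 note: peak over basal fluorescence ratio from a 100 s FLIPR kinetic read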
# CHRM4 PAM = CHRM4 positive allosteric modulation | CHO-K1 hM4/Gqi5, Fluo-8 calcium fluorescence, ACh EC20; 0% = ACh EC20, 100% = maximal ACh | activation, % at 3 µM | hit rate 0.4% among 360,000 | AID 624126;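 active = activation above its plate's cutoff, the mean activation of sample wells plus 3 SD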
# The depositor's hits bear a star; . = not tested or not shown.
SMILES,CHRM4 agonist,V1aR counter,OXTR potentiator,M4 antag,OXTR ag,CHRM4 PAM
CCCCS/C(=C(/C#N)C(N)=O)c1cc2c([nH]1)CCCC2,-1.9,-1.3,-3.1,34.3*,-1.1,-29.1
CCCC(O)(CCN1CCOCC1)c1ccc(Br)cc1 (stereo unspecified),-0.3,0.3,-6.0,43.8*,0.8,-26.8
Cc1ccccc1NC(=O)CSc1[nH]c(=O)cc(C)c1C#N,2.8,2.3,-0.6,-0.6,0.5,-1.8
Cc1cc(C)c(CN2CCN(C(=O)Cn3cnc4c(NCc5ccccc5)ncnc43)CC2)c(C)c1,9.0,.,.,10.9,.,-12.2
O=C1C(=O)N(CCN2CCOCC2)C(c2ccc([N+](=O)[O-])cc2)/C1=C(/O)c1ccc2c(c1)OCO2 (stereo unspecified),2.8,0.8,-8.5,-2.4,0.5,21.7*
Cc1ccnc(NC(=O)CN2C(=O)NC(C)(c3ccc4ccccc4c3)C2=O)c1 (stereo unspecified),7.1,.,.,-1.0,.,-0.3
Cc1cc(C(F)(F)F)c2c(N)c(C(=O)NC3CC3)sc2n1,1.2,0.1,-6.0,-20.3,-0.1,8.1
COc1ccc(OC)c2[nH]c(=O)c(CCNC(=O)c3ccc(S(=O)(=O)N(C)C)cc3)cc12,3.6,0.3,4.0,10.6,-0.1,27.8*
Cc1ccc(CCNC(=O)C2CCCN(c3ncnc4c3nc3n4CCCCC3)C2)cc1 (stereo unspecified),2.3,-1.7,-9.5,-2.7,-1.6,5.2
O=C(NN1C(=O)/C(=C/c2ccc(O)cc2)SC1=S)c1ccccc1O,20.6,11.0,-18.8,3.1,13.9,-8.0
Cc1ccc(C(=O)OCC(=O)N2CCCC2)cc1,1.0,0.5,-10.6,-7.0,0.0,-8.1
O=C(NCC(c1ccco1)N1CCCC1)c1ccc(S(=O)(=O)Nc2ccc(F)cc2)cc1 (stereo unspecified),10.5,6.3,-10.9,6.1,9.0,-6.2
Cc1cccc(C)c1NC(=O)CN(C)C(=O)[C@H](C)NC(=O)c1ccco1,0.8,-0.1,-3.6,-8.2,-0.4,24.1*
COc1ccc(N2C(=O)CC(C#N)=C2N)cc1,0.8,0.9,-0.6,5.7,0.2,-2.6
O=C(NC(=S)Nc1ccccc1N1CCCCC1)c1ccc(-c2cccc([N+](=O)[O-])c2)o1,1.3,0.2,-1.1,-4.0,-0.7,12.5
CC(=O)Nc1ccc(OCc2cn(CC(=O)c3ccc(O)cc3)nn2)cc1,0.4,.,.,1.0,.,3.0
CCOc1ccccc1N1CCN(c2ncnc3scc(-c4ccc(OC)cc4)c23)CC1,7.9,0.2,-13.7,26.9*,-0.5,-12.7
CC(Cc1ccccn1)NC(=O)c1ccc(OC2CCN(Cc3ccccn3)CC2)cc1 (stereo unspecified),1.9,0.8,-5.2,11.7,1.1,18.0*
COc1ccc(C(C)=O)cc1CC(=O)Nc1cccc(S(=O)(=O)N2CCOCC2)c1,1.6,1.5,-0.4,0.1,1.5,3.5
N#C/C(=C/c1ccc(-c2ccc(S(N)(=O)=O)cc2)o1)c1nc2ccccc2s1,19.4,50.7*,-9.6,26.5*,37.9*,-8.4
O=[N+]([O-])c1ccc(O)c(/C=N/n2cnc3ccccc32)c1,5.1,14.3,-13.7,-3.8,20.9*,1.4
COc1cc(C2c3cc4c(cc3C(O)C3COCC23)OCO4)cc(OC)c1OC (stereo unspecified),0.4,.,.,-3.8,.,3.4
CC(C)Oc1ccc2ccccc2c1CNC[C@H]1O[C@@H](n2ccc(N)nc2=O)[C@H](O)[C@@H]1O,0.3,.,.,-12.2,.,5.1
CCOC(=O)c1sc2nc(C)cc(C)c2c1N,1.0,-1.3,5.5,28.3*,-2.0,51.0*
O=C1CC(=C(c2ccccc2)c2ccccc2)C(=O)N1CCCCN1CCN(c2cccc(Cl)c2)CC1,-2.2,-1.2,-8.8,39.8*,-2.5,-19.6
CN(c1ccc(C(=O)N2CCN(Cc3ccccc3)CC2)cc1)S(=O)(=O)c1ccccc1,3.4,3.6,-0.2,5.1,3.5,-3.1
O=C(N/N=C\c1c(O)ccc2ccccc12)c1cncc(Br)c1,38.0*,154.5*,-17.1,-5.6,152.4*,-6.6
